Laboratory results taken from ChEMBL document CHEMBL4145598, “Discovery and Development of 8-Substituted Cycloberberine Derivatives as Novel Antibacterial Agents against MRSA” (ACS Med Chem Lett, 2018).

Assays:
Type in all cases: functional
Staphylococcus aureus [1] = test: Antimicrobial activity against methicillin-resistant Staphylococcus aureus ATCC 33591 after 18 hrs by agar dilution assay; details: ATCC 33591, 18 h
Method in brief: (§1)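 Drug-resistant S. aureus (MRSA/VISA) panel. It includes ATCC reference strains and clinical isolates from patients in Chinese hospitals. MIC was determined by standard methods and reported in μg/mL, with levofloxacin as the reference drug.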

Staphylococcus aureus [2] = test: Antimicrobial activity against methicillin-sensitive Staphylococcus aureus isolate 13-19 after 18 hrs by agar dilution assay; details: isolate 13-19, 18 h
Staphylococcus aureus [3] = test: Antimicrobial activity against methicillin-sensitive Staphylococcus aureus isolate 13-20 after 18 hrs by agar dilution assay; details: isolate 13-20, 18 h
Staphylococcus aureus [4] = test: Antimicrobial activity against vancomycin-intermediate Staphylococcus aureus ATCC 700698 after 18 hrs by agar dilution assay; details: ATCC 700698, 18 h
Method in brief: (§2)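 MICs in μg/mL against drug-resistant S. aureus (MRSA/VISA) by standard methods, with levofloxacin as the reference drug. ATCC strains were used.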

Staphylococcus aureus [5] = test: Antimicrobial activity against methicillin-resistant Staphylococcus aureus isolate 12-8 after 18 hrs by agar dilution assay; details: isolate 12-8, 18 h; method in brief: as §1
Staphylococcus aureus [6] = test: Antimicrobial activity against methicillin-resistant Staphylococcus aureus isolate 12-16 after 18 hrs by agar dilution assay; details: isolate 12-16, 18 h; method in brief: as §1
Staphylococcus hominis = test: Antimicrobial activity against Staphylococcus hominis ATCC 35982 after 18 hrs by agar dilution assay; details: ATCC 35982, 18 h
[7] = test system: Staphylococcus epidermidis; test: Antimicrobial activity against methicillin-sensitive Staphylococcus epidermidis ATCC 12228 after 18 hrs by agar dilution assay; details: ATCC 12228, 18 h
Staphylococcus aureus [8] = test: Antimicrobial activity against methicillin-resistant Staphylococcus aureus isolate 13-23 after 18 hrs by agar dilution assay; details: isolate 13-23, 18 h; method in brief: as §1
[9] = test system: Staphylococcus epidermidis; test: Antimicrobial activity against methicillin-sensitive Staphylococcus epidermidis isolate 13-1 after 18 hrs by agar dilution assay; details: isolate 13-1, 18 h
Staphylococcus aureus [10] = test: Antimicrobial activity against methicillin-sensitive Staphylococcus aureus isolate 13-21 after 18 hrs by agar dilution assay; details: isolate 13-21, 18 h
Staphylococcus aureus [11] = test: Antimicrobial activity against methicillin-sensitive Staphylococcus aureus ATCC 29213 after 18 hrs by agar dilution assay; details: ATCC 29213, 18 h
Staphylococcus aureus [12] = test: Antimicrobial activity against methicillin-resistant Staphylococcus aureus isolate 12-13 after 18 hrs by agar dilution assay; details: isolate 12-13, 18 h; method in brief: as §1
Staphylococcus aureus [13] = test: Antimicrobial activity against methicillin-sensitive Staphylococcus aureus isolate 13-17 after 18 hrs by agar dilution assay; details: isolate 13-17, 18 h
Staphylococcus aureus [14] = test: Antimicrobial activity against methicillin-sensitive Staphylococcus aureus isolate 15 after 18 hrs by agar dilution assay; details: isolate 15, 18 h
Staphylococcus aureus [15] = test: Antimicrobial activity against vancomycin-intermediate Staphylococcus aureus ATCC 700699 after 18 hrs by agar dilution assay; details: ATCC 700699, 18 h; method in brief: as §2
Staphylococcus aureus [16] = test: Antimicrobial activity against methicillin-resistant Staphylococcus aureus isolate 13-18 after 18 hrs by agar dilution assay; details: isolate 13-18, 18 h; method in brief: as §1
[17] = test system: Staphylococcus saprophyticus; test: Antimicrobial activity against Staphylococcus saprophyticus ATCC 15305 after 18 hrs by agar dilution assay; details: ATCC 15305, 18 h
Staphylococcus aureus [18] = test: Antimicrobial activity against methicillin-resistant Staphylococcus aureus isolate 12-3 after 18 hrs by agar dilution assay; details: isolate 12-3, 18 h; method in brief: as §1
Staphylococcus aureus [19] = test: Antimicrobial activity against methicillin-resistant Staphylococcus aureus ATCC-BAA-1708 after 18 hrs by agar dilution assay; details: ATCC-BAA-1708, 18 h; method in brief: as §1

Structure (SMILES) | MIC (Staphylococcus aureus [1]) [µg/mL] | MIC (Staphylococcus aureus [2]) [µg/mL] | MIC (Staphylococcus aureus [3]) [µg/mL] | MIC (Staphylococcus aureus [4]) [µg/mL] | MIC (Staphylococcus aureus [5]) [µg/mL] | MIC (Staphylococcus aureus [6]) [µg/mL] | MIC (Staphylococcus hominis) [µg/mL] | MIC [7] [µg/mL] | MIC (Staphylococcus aureus [8]) [µg/mL] | MIC [9] [µg/mL] | MIC (Staphylococcus aureus [10]) [µg/mL] | MIC (Staphylococcus aureus [11]) [µg/mL] | MIC (Staphylococcus aureus [12]) [µg/mL] | MIC (Staphylococcus aureus [13]) [µg/mL] | MIC (Staphylococcus aureus [14]) [µg/mL] | MIC (Staphylococcus aureus [15]) [µg/mL] | MIC (Staphylococcus aureus [16]) [µg/mL] | MIC [17] [µg/mL] | MIC (Staphylococcus aureus [18]) [µg/mL] | MIC (Staphylococcus aureus [19]) [µg/mL]
COc1ccc2c(c[n+]3c4c2ccc2c5c(cc(c24)CC3)OCO5)c1OCC(=O)c1ccccc1OC(F)(F)F.[Br-] | 8 | 8 | 8 | > 64 | 8 | 4 | 4 | 4 | 8 | 16 | 8 | 8 | 4 | 8 | 16 | > 64 | 8 | 4 | 16 | 32
C[C@H]1COc2c(N3CCN(C)CC3)c(F)cc3c(=O)c(C(=O)O)cn1c23.C[C@H]1COc2c(N3CCN(C)CC3)c(F)cc3c(=O)c(C(=O)O)cn1c23.O [LEVOFLOXACIN] | 0.125 | 0.5 | 0.125 | 32 | 32 | 32 | 0.125 | 0.06 | 32 | 0.125 | 0.25 | 0.06 | 32 | 0.125 | 0.125 | 2 | 32 | 0.5 | 32 | 16
COc1ccc2c(c[n+]3c4c2ccc2c5c(cc(c24)CC3)OCO5)c1OCC(=O)c1ccccc1.[Br-] | 16 | 16 | 32 | > 64 | 16 | 32 | 32 | 8 | 16 | 64 | 16 | 16 | 32 | 16 | 32 | > 64 | 32 | 16 | 16 | 32
COc1ccc2c(c[n+]3c4c2ccc2c5c(cc(c24)CC3)OCO5)c1N.[Cl-] | 4 | 8 | 4 | 64 | 4 | 4 | 8 | 8 | 8 | 8 | 8 | 4 | 4 | 4 | 4 | 4 | 8 | 8 | 8 | 4
COc1ccc2c(c[n+]3c4c2ccc2c5c(cc(c24)CC3)OCO5)c1OCC(=O)c1ccc(C(F)(F)F)cc1.[Br-] | > 64 | > 64 | > 64 | > 64 | > 64 | > 64 | > 64 | > 64 | > 64 | > 64 | > 64 | > 64 | > 64 | > 64 | > 64 | > 64 | > 64 | > 64 | > 64 | > 64
COc1ccc2c(c[n+]3c4c2ccc2c5c(cc(c24)CC3)OCO5)c1NC(=O)c1c(C)noc1C.[Cl-] | > 64 | > 64 | > 64 | > 64 | > 64 | > 64 | > 64 | > 64 | > 64 | > 64 | > 64 | > 64 | > 64 | > 64 | > 64 | > 64 | > 64 | > 64 | > 64 | > 64
